# Laboratory results from ChEMBL document CHEMBL1128419, “Orally active beta-lactam inhibitors of human leukocyte elastase. 3. Stereospecific synthesis and structure-activity relationships for 3,3-dialkylazetidin-2-ones” (J Med Chem, 1995).
# pKi: −log10 of the molar value.
# Tests used:
# [1] = target: T1, Neutrophil elastase (Homo sapiens) (UniProt P08246); experiment: In vitro inhibition of human leukocyte elastase (HLE), and the Kobs[I] is the second-order rate constant for the time dependent inactivation of HLE by the compound.
# T1 sequence (whole entry): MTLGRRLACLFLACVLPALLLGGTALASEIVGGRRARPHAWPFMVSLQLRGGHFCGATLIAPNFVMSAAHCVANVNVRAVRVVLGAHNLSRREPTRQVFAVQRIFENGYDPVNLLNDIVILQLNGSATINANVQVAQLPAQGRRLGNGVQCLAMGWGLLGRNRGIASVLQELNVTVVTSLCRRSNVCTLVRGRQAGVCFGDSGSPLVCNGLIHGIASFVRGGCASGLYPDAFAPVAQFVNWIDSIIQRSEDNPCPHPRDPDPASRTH
# [2] = target: T1, Neutrophil elastase (Homo sapiens); experiment: Compound at an peroral dose of 30 mpk was tested for the inhibition of HLE-induced lung hemorrhage in hamsters; format: functional
# Procedure, shortened: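 Hamster lung hemorrhage screen: 30 mg/kg given orally as Methocel suspension 30 min before intratracheal instillation of 50 units HLE/animal; sacrifice at 3 h, saline lung lavage, hemoglobin measured at 414 nm; % inhibition versus vehicle-treated animals, averaged over three animals per dose and time.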
# [3] = target: T2, Neutrophil elastase (Homo sapiens, UniProt P08246); experiment: In vitro human leukocyte elastase (HLE) inhibition, and the Kobs[I] is the second-order rate constant for the time dependent inactivation of HLE by the compound.
# T2 sequence (P08246 whole entry): T1 sequence (whole entry)
# [4] = tested on: Cricetinae gen. sp.; experiment: Oral effective dose required to inhibit HLE-induced lung hemorrhage in hamster; format: functional, Cricetulus griseus
# Procedure, shortened: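 Oral doses of 30, 10, 3, 1 (and 0.3) mg/kg as Methocel suspension given 30 min before intratracheal instillation of 50 units HLE/animal in hamsters; lungs lavaged 3 h later, hemoglobin read at 414 nm; % inhibition versus vehicle used to fit a dose-response curve for ED50.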
# [5] = tested on: Cricetinae gen. sp.; experiment: Compound at an peroral dose of 100 mpk was tested for the inhibition of HLE-induced lung hemorrhage in hamsters; format: functional, Cricetulus griseus; conditions: po
Structure (SMILES),K obs / 1 [1] [M⁻¹ s⁻¹],inhibition [2] [%],pKi [3],ED50 [4] [mg/kg],inhibition in vivo at 100 mg/kg [5] [%]
CC[C@]1(Cc2ccccc2)C(=O)N(C(=O)NCc2ccccc2)[C@H]1Oc1ccc(C(=O)O)cc1,90,–,–,–,–
CC[C@@]1(C)C(=O)N(C(=O)N[C@H](C)c2ccccc2)[C@@H]1Oc1ccc(C(=O)O)cc1,400,–,–,–,–
C[C@]1(Oc2ccc(C(=O)O)cc2)N(C(=O)NCc2ccccc2)C(=O)C12CCCC2,1900,8,–,–,–
CC[C@@]1(C(C)C)C(=O)N(C(=O)NCc2ccccc2)[C@H]1Oc1ccc(C(=O)O)cc1,10,13,–,–,–
CCC[C@@H](NC(=O)N1C(=O)[C@@](CC)(CCC)[C@@H]1Oc1ccc(C(=O)O)cc1)c1ccccc1,60000,53,–,–,–
CCC[C@]1(CC)C(=O)N(C(=O)N[C@H](C)c2ccccc2)[C@H]1Oc1ccc(C(=O)O)cc1,4500,61,–,–,–
CC[C@@]1(C)C(=O)N(C(=O)NCc2ccccc2)[C@H]1Oc1ccc(C(=O)O)cc1,2000,70,–,–,–
C=CC[C@@]1(CC)C(=O)N(C(=O)NCc2ccccc2)[C@H]1Oc1ccc(C(=O)O)cc1,2000,51,–,–,–
CC[C@@]1(Cc2ccccc2)C(=O)N(C(=O)NCc2ccccc2)[C@H]1Oc1ccc(C(=O)O)cc1,84,–,–,–,–
CC1(C)C(=O)N(C(=O)NCc2ccccc2)C1Oc1ccc(C(=O)O)cc1 (stereo not drawn),280,–,–,–,–
CC[C@H](NC(=O)N1C(=O)[C@](C)(CC)[C@@H]1Oc1ccc(C(=O)O)cc1)c1ccccc1,4700,22,–,–,–
CCCC1(CCC)C(=O)N(C(=O)NCc2ccccc2)C1Oc1ccc(C(=O)O)cc1 (stereo not drawn),2500,56,–,–,–
C=CC[C@]1(CC)C(=O)N(C(=O)NCc2ccccc2)[C@H]1Oc1ccc(C(=O)O)cc1,2800,56,–,–,–
CC(C)[C@@]1(C)C(=O)N(C(=O)NCc2ccccc2)[C@H]1Oc1ccc(C(=O)O)cc1,21,–,–,–,–
CC[C@@]1(C)C(=O)N(C(=O)N[C@@H](C)c2ccccc2)[C@H]1Oc1ccc(C(=O)O)cc1,4800,13,–,–,–
CC[C@@]1(C)C(=O)N(C(=O)NCc2ccccc2)[C@@H]1Oc1ccc(C(=O)O)cc1,220,–,–,–,–
CC[C@@]1(COC)C(=O)N(C(=O)NCc2ccccc2)[C@H]1Oc1ccc(C(=O)O)cc1,1900,46,–,–,–
CCC[C@@]1(C)C(=O)N(C(=O)NCc2ccccc2)[C@@H]1Oc1ccc(C(=O)O)cc1,–,–,4.29,–,–
CCCC[C@]1(CC)C(=O)N(C(=O)NCc2ccccc2)[C@H]1Oc1ccc(C(=O)O)cc1,4400,36,–,–,–
CCC(C)[C@]1(CC)C(=O)N(C(=O)NCc2ccccc2)[C@H]1Oc1ccc(C(=O)O)cc1 (stereo partly drawn),1200,23,–,–,–
CCC[C@@]1(CC)C(=O)N(C(=O)NCc2ccccc2)[C@H]1Oc1ccc(C(=O)O)cc1,3300,52,–,–,–
CC[C@]1(C)C(=O)N(C(=O)NCc2ccccc2)[C@@H]1Oc1ccc(C(=O)O)cc1,200,–,–,–,–
CCC[C@]1(CC)C(=O)N(C(=O)N[C@H](CC)c2ccccc2)[C@H]1Oc1ccc(C(=O)O)cc1,35500,52,–,–,–
CCCC1(CC)C(=O)N(C(=O)NCc2ccccc2)C1Oc1ccc(C(=O)O)cc1 (stereo not drawn),5200,78,–,–,–
CC[C@@]1(C)C(=O)N(C(=O)N[C@H](C)c2ccccc2)[C@H]1Oc1ccc(C(=O)O)cc1,15200,82,–,–,–
CC[C@@H](NC(=O)N1C(=O)[C@](C)(CC)[C@@H]1Oc1ccc(C(=O)O)cc1)c1ccccc1,91000,98,–,3.7,–
CCC[C@@]1(C)C(=O)N(C(=O)NCc2ccccc2)[C@H]1Oc1ccc(C(=O)O)cc1,1900,–,–,–,49
CCC[C@@H](NC(=O)N1C(=O)[C@](C)(CC)[C@@H]1Oc1ccc(C(=O)O)cc1)c1ccccc1,152000,94,–,1.5,–
CC[C@]1(C)C(=O)N(C(=O)NCc2ccccc2)[C@H]1Oc1ccc(C(=O)O)cc1,160,–,–,–,–
CCC1(CC)C(=O)N(C(=O)NCc2ccccc2)[C@]1(C)Oc1ccc(C(=O)O)cc1,1500,59,–,–,–
